Lung fibro prol – antiproliferative effect on LL 47 fibroblasts – human, LL 47 cells, CellTiter-Glo luminescence, primary screen; LL 47 human lung fibroblast viability, ATP luminescence; stronger effect = lower value; actives 1.1% (n = 85,000); viability, % at 10 µM;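 active means viability at or below 50% in the single dose screen; inactive means viability above 50%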;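 further: compound exposure lasted 72 h before the ATP readout; 100% = median luminescence of untreated cell-only wells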
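Assay system: human lung fibroblast line LL 47, low passage. Input: 1,150 fibroblasts seeded per well. Times: overnight cell rest, 72 h compound treatment at 37 °C. Evaluation: % viability of median cell-only signal. Technique: luminescent ATP detection, CellTiter-Glo. Control set: cell-only wells, no compound.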
H69AR inhibit – proliferation blockers of H69AR lung cancer cells, primary screen, cell-based, human, 86K library; H69AR lung tumor viability, ATP luminescence, 72 h; stronger effect = lower value; viability, % at 10 µM; actives 6% (n = 85,000); AID 598, 2007;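 active means viability at or below 40%; inactive means viability above 40%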;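 further: multidrug resistant small cell line overexpressing MRP-1 efflux transporter; 100% = mean luminescence of untreated control wells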
HCT116 bCat-KO – primary screen for growth suppressors in beta-catenin knockout HCT116 cells (colon tumor, human); HCT116 beta-catenin knockout viability, CellTiter-Glo, 60 h; stronger effect = lower value; viability, % at 10 µM; actives 1.5% (n = 140,000);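 active means viability at or under a set limit, the compound median less 4 SD, cut at about 6% in these data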;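 further: 0% = Hyamine 1622 control at 20 µM and 100% = untreated cell control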
HCT116 PTEN-null – growth suppression of PTEN-null HCT116, primary screen, cell-based, CellTiter-Glo. HCT116 PTEN-null viability, 60 h; stronger effect = lower value. viability, % at 10 µM. actives 1.2% (n = 140,000);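 active means viability at or below a set limit, 4 SD under the median of all tested compounds, cut at about 3.7% in these data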;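 further: PTEN knockout HCT116 line with beta catenin targeted HCT116 as companion control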
HUVEC inhibit – inhibitors of HUVEC proliferation, primary screen, cell-based, 384-well; actives 1.1% (n = 86,000); viability, % at 10 µM (by protocol); CellTiter-Glo luminescence, 72 h; stronger effect = lower value;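 active means viability at or below 30%; inactive means viability above 30%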;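 further: 100% = median luminescence of DMSO-only cell control wells on each plate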
Active calls of the source: *; / = no result shown. The full list was thinned out, with hits kept by preference.

SMILES	Lung fibro prol	H69AR inhibit	HCT116 bCat-KO	HCT116 PTEN-null	HUVEC inhibit
O=C1OC(/C=C/c2ccc(Cl)cc2Cl)=NC/1=C\c1cccs1	/	/	97	100	/
Cc1ccc(-c2nn(C)c(=O)c3ccccc23)cc1CNC(=O)CN1CCOCC1	94	64	93	91	101
CC(=O)[C@@]1(O)CC[C@H]2[C@@H]3C[C@H](C)C4=CC(=O)CC[C@]4(C)[C@H]3CC[C@@]21C	87	6.9*	63	74	94
CC1CCCC(NC(=S)NC(=O)c2ccccc2Br)C1C (stereo not drawn)	/	/	60	65	/
CC1Cc2ccccc2N1CC(=O)NCc1ccccc1Cl (stereo not drawn)	/	/	86	86	/
COc1ccc(-c2c[n+]3c(n2-c2ccccc2)CCCCC3)cc1	/	/	31	43	/
Cc1cc(C)cc(C(=O)NCC(=O)OCC(=O)N2CCN(S(=O)(=O)c3ccc4ccccc4c3)CC2)c1	/	/	90	86	/
Clc1ccc(OCc2nnc3n2N=C(c2ccc4c(c2)OCCO4)CS3)c(Cl)c1	87	38*	27	27	77
Cc1cccnc1Nc1nc(-c2ccc(O)cc2O)cs1	84	8.0*	67	65	14*
CCCCN1C(=O)C2(NNc3ccccc3O2)c2ccccc21 (stereo not drawn)	/	/	88	104	/
Fc1ccc(/C=C2\CCCC3=C2Nc2ncnn2C3c2ccc(F)cc2)cc1 (stereo not drawn)	56	22*	2.0*	1.8*	37
CCCCCCCCCCn1c2c(c(=N)c3c1CCC3)CCC2	8.6*	1.8*	1.6*	0.9*	4.3*
CC(C(=O)Nc1ccccc1-c1ccccc1)N1CCN(S(=O)(=O)c2ccccc2)CC1 (stereo not drawn)	/	/	84	86	/
COc1ccc(OC)c(C(=O)c2oc3ccccc3c2NC(C)=O)c1	/	22*	60	54	88
CCOC(=O)c1c(NC(=O)CSc2nc3c(c(=O)n(C)c(=O)n3C)n2CC)sc(C)c1C	88	4.0*	/	/	53
CCCSc1nc2c(cnn2-c2ccccc2)c(=O)[nH]1	93	106	107	103	73
Cc1ccc(C)c(NC(=O)CCCCCCCCCCC2COCCO2)c1 (stereo not drawn)	/	/	85	82	/
CC(C)c1ccc2c(c1)C(c1ccc(N3CCOCC3)cc1)=NNC(c1cccs1)=N2	/	/	76	57	/
Cn1c(=O)[nH]c(=O)c2c1nc(SCC(=O)Nc1ccccc1)n2Cc1ccccc1	95	87	86	93	85
CCOCCCNC(=S)Nc1ccc(S(N)(=O)=O)cc1	/	/	95	94	/
CCOc1cc(C(=O)OCC(=O)Nc2cc(C)on2)cc(OCC)c1OCC	108	79	90	98	69
N#C/C(=C\c1ccc(OCc2ccccc2)cc1)C(=O)Nc1nc2c(s1)CCN(Cc1ccccc1)C2	17*	22*	50	30	13*
Cc1ccc2c(c1)c1ncnc(N3CCC4(CC3)OCCO4)c1n2C	90	29*	80	72	75
CCOC(=O)c1c(NC(=O)c2ccc(Cl)s2)sc(C)c1C	100	33*	/	/	76
O=S(=O)(c1ccc(Cl)c(Cl)c1)c1snnc1-c1ccccc1	4.8*	-0.2*	1.2*	1.3*	3.6*
SMILES	Lung fibro prol	H69AR inhibit	HCT116 bCat-KO	HCT116 PTEN-null	HUVEC inhibit
COc1ccc(OCC(O)Cn2c(=N)n(Cc3ccccc3)c3ccccc32)cc1 (stereo not drawn)	60	82	0.8*	1.4*	73
Cc1ccc2nc(SCC(=O)Nc3ccccc3N3CCOCC3)c(C#N)cc2c1	95	24*	57	58	44
Cc1cccc2sc(NNC(=O)c3ccc(S(=O)(=O)N4CCCC(C)C4)cc3)nc12 (stereo not drawn)	/	/	1.9*	4	/
COc1cccc(N2CCN(C(=O)c3ccc(N4C(=O)NC5CC4(C)Oc4ccccc45)cc3)CC2)c1 (stereo not drawn)	91	91	92	82	89
c1ccc(-c2nc(NCCCN3CCOCC3)c3ccccc3n2)cc1	99	26*	67	64	83
CCCCCCC(=O)N(O)C1CC(=O)N(c2ccc(Br)cc2)C1=O (stereo not drawn)	81	33*	78	80	82
CCOC(=O)c1sc(=NC(=O)c2cc(OC)c(OC)c(OC)c2)n(C)c1C	97	11*	22	13	92
COC(=O)Sc1nc(N2CCOCC2)c2c(c1C#N)CC(C)(C)OC2	92	47	109	108	81
Cc1cc(C)c2oc(-c3cccc(NC(=O)c4ccc(F)cc4)c3)nc2c1	99	17*	89	99	40
CCN(CC)c1ccc(NC(=O)COc2ccc(C#N)cc2)cc1S(=O)(=O)Nc1ccc(OC)cc1	/	/	79	77	/
Cc1ccc2c(C)c(C(=O)N(Cc3cccs3)C3CCS(=O)(=O)C3)oc2c1 (stereo not drawn)	90	81	82	78	74
Cc1cccc(OCc2n[nH]c(=S)n2C2CCCCC2)c1	84	22*	82	77	64
COc1ccc(NC(=O)CN2C(=O)c3cccc4cccc2c34)cc1OC	74	85	87	99	71
Cn1c(=O)c2c(nc(N/N=C/c3ccc(OC(=O)c4ccco4)cc3)n2Cc2ccccc2)n(C)c1=O	/	/	59	58	/
COc1cc2nc(N3CCN(C(=O)C4COc5ccccc5O4)CC3)nc(N)c2cc1OC (stereo not drawn)	99	29*	4.6*	9	62
O=C(NC1CCCCC1)C(c1ccccc1)N(Cc1ccc2c(c1)OCO2)C(=O)c1cnsn1 (stereo not drawn)	84	38*	88	69	87
CCOC(=O)Cc1csc(NC(=O)c2cccs2)n1	105	96	88	88	100
CCOc1ccc(S(=O)(=O)N2CCc3ccccc3C2)cc1	102	86	96	101	107
O=C(NCC1CCCO1)C(=Cc1cccc([N+](=O)[O-])c1)C(=O)NCC1CCCO1 (stereo not drawn)	/	/	5.2*	4	/
CCCOc1ccc2nc(NC(=O)OC)[nH]c2c1	49*	31*	10	14	33
CCOC(=O)c1c(Nc2ccc(Cl)cc2)sc(/C=C2\C=Nc3ccccc32)c1O	46*	2.7*	37	14	12*
CCCc1nnc(NC(=O)CCC(=O)N2CCN(C3c4ccccc4-c4ccccc43)CC2)s1	/	/	84	89	/
Cc1ccc2cc3c(NC(=O)c4ccco4)nn(C)c3nc2c1	102	35*	90	92	75
CN1CC=C2C(C#N)=C(N)C(C#N)(C#N)C(CCc3ccccc3)C2C1 (stereo not drawn)	93	59	94	86	80

Compound activity (PubChem BioAssay)
